ChEMBL document CHEMBL1287763, “Antiangiogenic properties of substituted (Z)-(±)-2-(N-benzylindol-3-ylmethylene)quinuclidin-3-ol/one analogs and their derivatives” (Bioorg Med Chem Lett, 2010)
Activity calls are given as the source filed them. The calls are words filed in the database; no cut-off is given here.

Legend:
HUVEC [1] = assay: Antiangiogenic activity against HUVEC assessed as inhibition of cell migration at 25 uM after 20 hrs by scratch assay; assay type: functional, cell-based; conditions: Homo sapiens
Method in brief: (§1)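 Confluent HUVEC monolayers were scratched with a pipette tip and washed twice with PBS. Compound was added in HUVEC medium, and cells were incubated at 37°C for 20 h. Images were taken at 0 h (right after compound addition) and at 20 h. Migration was compared with cells not given compound.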

HUVEC [2] = assay: Antiangiogenic activity against HUVEC assessed as inhibition of cell migration at 10 uM after 20 hrs by scratch assay; assay type: functional, cell-based; conditions: Homo sapiens; method in brief: as §1
HUVEC [3] = assay: Cytotoxicity against HUVEC assessed as cell viability at 10 uM after 6 hrs by crystal violet staining; assay type: cell-based; conditions: human
HUVEC [4] = assay: Inhibition of ECTO-NOX in HUVEC assessed as reduction of WST-1 at 10 uM […]; assay type: cell-based; conditions: Homo sapiens
Method in brief: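 HUVECs were grown for 24 h after seeding, then treated for 20 h in duplicate with analog (0.5, 1, 5, 10 µM) or DMSO solvent. WST-1 reduction was then measured following the kit protocol, read as optical density at 450 nm.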

HUVEC [5] = assay: Antiangiogenic activity against HUVEC assessed as inhibition of p70S6K1 phosphorylation at T389; assay type: functional, cell-based; conditions: Homo sapiens

O=[N+]([O-])c1ccc2c(c1)c(/C=C1/C(O)C3CCN1CC3)cn2Cc1ccccc1 (centres undefined)
Activity (HUVEC [1]): Active | Activity (HUVEC [2]): Active | Activity (HUVEC [3]): Non-toxic

OC1/C(=C/c2cn(Cc3ccccc3)c3ccc(Br)cc23)N2CCC1CC2 (centres undefined)
Activity (HUVEC [1]): Active | Activity (HUVEC [2]): Active | Activity (HUVEC [3]): Non-toxic | ECTO-NOX inhibition (active/not active) (HUVEC [4]): inactive

OC1/C(=C/c2cn(Cc3cccc(F)c3)c3ccc(Br)cc23)N2CCC1CC2 (centres undefined)
Activity (HUVEC [1]): Active | Activity (HUVEC [2]): Active | Activity (HUVEC [3]): Non-toxic

O=S(=O)(c1ccccc1)n1cc(/C=C2/C(=N/O)C3CCN2CC3)c2ccccc21
Activity (HUVEC [1]): Active | Activity (HUVEC [2]): Active | Activity (HUVEC [3]): Non-toxic | inhibition (HUVEC [5]): Active | ECTO-NOX inhibition (active/not active) (HUVEC [4]): Active

OC1/C(=C/c2cn(Cc3cccc(F)c3)c3ccccc23)N2CCC1CC2 (centres undefined)
Activity (HUVEC [1]): Active | Activity (HUVEC [2]): Active | Activity (HUVEC [3]): Non-toxic | ECTO-NOX inhibition (active/not active) (HUVEC [4]): inactive

O=C(Nc1ccccc1)OC1/C(=C/c2cn(S(=O)(=O)c3ccccc3)c3ccccc23)N2CCC1CC2 (centres undefined)
Activity (HUVEC [1]): Active | Activity (HUVEC [2]): Active

Cc1cccc(Cn2cc(/C=C3/C(O)C4CCN3CC4)c3cc(C)ccc32)c1 (centres undefined)
Activity (HUVEC [1]): Active | Activity (HUVEC [2]): Active | Activity (HUVEC [3]): Non-toxic | ECTO-NOX inhibition (active/not active) (HUVEC [4]): inactive

Cc1ccc(S(=O)(=O)n2cc(/C=C3/C(O)C4CCN3CC4)c3ccccc32)cc1 (centres undefined)
ECTO-NOX inhibition (active/not active) (HUVEC [4]): inactive

NC(=O)N/N=C1/C(=C/c2cn(S(=O)(=O)c3ccccc3)c3ccccc23)N2CCC1CC2
Activity (HUVEC [1]): Active | Activity (HUVEC [2]): Active | ECTO-NOX inhibition (active/not active) (HUVEC [4]): inactive
